Eight molecules from paper PMC4026406 (Drug Design, Development and Therapy, 2014) can be followed below.

In data set [1] the test system is Escherichia coli IFO 3301. As to the kind of experiment: Agar disc diffusion, growth inhibition zone. It is filed as cell-based. The following applies: IFO3301, 24 h, read-out: Diameter of growth inhibition zone EC. Summed up: (§1)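 Filter paper discs (8 mm) were loaded with test compound in DMSO at 200 μg/disc, with gentamicin, ampicillin trihydrate and clotrimazole discs at 100 μg/disc. Discs were placed on Müller–Hinton agar plates previously inoculated with IFO strains and incubated at 37°C. Inhibition zone diameters were read after 24 h for bacteria and 48 h for C. albicans.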

Data set [2] relates to Candida albicans IFO 0583. As to the kind of experiment: Agar disc diffusion, growth inhibition zone. The data set is classed as cell-based. The following applies: for inhibitory activity against C. albicans (in words): 200 μg/disc, compared with clotrimazole. Summed up: as §1
In data set [3] the test system is Staphylococcus aureus IFO 3060. In words: Determination of MIC. The data set is classed as cell-based. The following applies: IFO3060, 24 h, read-out: MIC SA. In short, it runs like this:
(§2)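 Broth two-fold dilution against IFO strains. Test compound and reference agents were dissolved in DMSO at 128 μg/mL and diluted two-fold from 128 to 0.5 μg/mL. Wells were inoculated with organism suspensions at 10^6 CFU/mL and incubated at 36°C for 24 h.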

Data set [4] concerns Bacillus subtilis IFO 3007. As to the kind of experiment: Determination of MIC. The following applies: IFO3007, 24 h, read-out: MIC BS. It is filed as cell-based. Summed up:
as §2

The test system of data set [5] is carrageenan-induced paw edema. In words: Carrageenan-induced paw edema method in rats. The following applies: for anti-inflammatory potency ratio relative to indomethacin: 40 mg/kg versus indomethacin. The data set is classed as in vivo, Sprague Dawley rats. In short, it runs like this:
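Male Sprague Dawley rats (140–190 g, 20–23°C, 2-day acclimatisation) were used in groups of five. Test compound (20 or 40 mg/kg) or indomethacin (5 mg/kg) was given i.p. in 1 mL 0.5% aqueous CMC. One hour later, 0.1 mL 1% carrageenan in saline went into the right hind paw, with saline in the left. Paw volume was measured by water plethysmometer at 4 h. Protection was calculated versus vehicle control and reported as mean ± SEM, Student's t-test.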

Data set [6] in a line: Oral acute toxicity. It is filed as in vivo, mice. The following applies: both, albino, mouse, in vivo, po. Summed up:
(§3)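 Albino mice of either sex were dosed in six groups of six. Test compound was given by oral intubation as fresh suspensions (1–12%) in 0.5% aqueous CMC at 250, 500, 750, 1,000, 1,250 and 1,500 mg/kg. Mortality was recorded at 24 h, and LD16, LD50 and LD84 were calculated.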

In data set [7] the test system is normal albino mice. As to the kind of experiment: Oral acute toxicity. The following applies: oral, mice; for LD16 / LD84: mortality at 24 hours. The data set is classed as in vivo. In short, it runs like this: as §3
In data set [8] the test system is Micrococcus luteus IFO 3232. In words: Determination of MIC. It is filed as cell-based. The following applies: IFO3232, 24 h, read-out: MIC ML. Summed up:
as §2

Data set [9] relates to Escherichia coli IFO 3301. As to the kind of experiment: Determination of MIC. The following applies: IFO3301, 24 h, read-out: MIC EC. It is filed as cell-based. In short, it runs like this: as §2
Data set [10] relates to Pseudomonas aeruginosa IFO 3448. As to the kind of experiment: Determination of MIC. It is filed as cell-based. The following applies: IFO3448, 24 h, read-out: MIC PA. Summed up:
as §2

Data set [11] relates to Candida albicans IFO 0583. As to the kind of experiment: Determination of MIC. The following applies: IFO0583, read-out: MIC CA. It is filed as cell-based. Summed up: as §2
The mark [12] stands for this setting: Candida albicans, IFO0583, 48 h, read-out: Diameter of growth inhibition zone CA.

Converted amounts (≈) assume the structure as drawn. Where only a bound is given, the exact number is not on record here.

With `CN(C)CCSc1nnc(C23CC4CC(CC(C4)C2)C3)n1C` [Compound 9a, 2-{[5-(Adamantan-1-yl)-4-methyl-4H-1,2,4-triazol-3-yl]sulfanyl}-N,N-dimethyl-ethanamine], the zone of inhibition at 200 µg/disc in data set [1] and in [2] (setting [12]) was under 10 mm throughout.

Regarding `CCOC(=O)CSc1nnc(C23CC4CC(CC(C4)C2)C3)n1-c1ccccc1` [Compound 13, Ethyl 2-[5-(1-adamantyl)-4-phenyl-1,2,4-triazol-3-ylsulfanyl]acetate], the zone of inhibition at 200 µg/disc in data set [1] is under 10 mm. In data set [2], the “inhibitory activity against C. albicans (in words)” value is reported as “marginal activity”. In addition, in data set [2] (setting [12]), the zone of inhibition at 200 µg/disc is 12 mm. Further, the MIC in [3] stood at 4 µg/mL (≈ 10.1 µM). In [4], the minimal inhibitory concentration (MIC) was found to be 16 µg/mL (≈ 40.2 µM). The “anti-inflammatory potency ratio relative to indomethacin” value in data set [5] is given as “about 15%”. The molecule also registered an LD50 at 24 h in [6] of 924 mg/kg. In [7], the “LD50 as percent of that of indomethacin” value is 5.41%, the LD16 is listed as 499 mg/kg and the LD84 was 1,435 mg/kg.

As for `CNC(C)C1CCC(N)C(OC2C(N)CC(N)C(OC3OCC(C)(O)C(NC)C3O)C2O)O1` (centres unmarked) [Gentamicin, gentamicin, reference compound], in data set [1], the zone of inhibition at 100 µg/disc amounted to 20 mm. In addition, the MIC in [3] turned out to be 2 µg/mL (≈ 4.19 µM); in data set [4], 2 µg/mL (≈ 4.19 µM); in data set [8] it was 2 µg/mL (≈ 4.19 µM); in [9], 0.5 µg/mL (≈ 1.05 µM); in data set [10] it was 1 µg/mL (≈ 2.09 µM).

`CC1(C)S[C@@H]2[C@H](NC(=O)[C@H](N)c3ccccc3)C(=O)N2[C@H]1C(=O)O` [Ampicillin, ampicillin, reference compound]: the zone of inhibition at 100 µg/disc in data set [1] came to 17 mm. Moreover, the MIC in data set [3] came to 2 µg/mL (≈ 5.72 µM); in data set [4] it was 0.5 µg/mL (≈ 1.43 µM); in [8] it was 2 µg/mL (≈ 5.72 µM); in [9], 2 µg/mL (≈ 5.72 µM); in data set [10] it was 2 µg/mL (≈ 5.72 µM).

In the case of `COCCSc1nnc(C23CC4CC(CC(C4)C2)C3)n1-c1ccccc1` [Compound 11, 5-(1-Adamantyl)-3-[(2-methoxyethyl)sulfanyl]-4-phenyl-1,2,4-triazole], the zone of inhibition at 200 µg/disc in data set [1] and in data set [2] (setting [12]) was under 10 mm in each case. Further, the “reduction in edema at both dose levels” value in [5] (20 and 40 mg/kg intraperitoneal, rats) was “did not show any significant anti-inflammatory activity”.

`CCOC(=O)N1CCN(Cn2nc(C34CC5CC(CC(C5)C3)C4)n(-c3ccccc3)c2=S)CC1` [Compound 6b, Ethyl 4-{[3-(adamantan-1-yl)-4-phenyl-5-sulfanylidene-4,5-dihydro-1H-1,2,4-triazol-1-yl]methyl}piperazine-1-carboxylate]: the zone of inhibition at 200 µg/disc in [1] and in data set [2] (setting [12]) was under 10 mm each time. The MIC in [4] worked out at 16 µg/mL (≈ 33.2 µM).

For the molecule `Clc1ccccc1C(c1ccccc1)(c1ccccc1)n1ccnc1` [Clotrimazole, clotrimazole, reference compound], the zone of inhibition at 100 µg/disc in [2] (setting [12]) is 21 mm. For the same molecule, in data set [11], the MIC was determined as 2 µg/mL (≈ 5.8 µM).

As to `O=C(O)CSc1nnc(C23CC4CC(CC(C4)C2)C3)n1-c1ccccc1` [Compound 14, 2-[5-(1-Adamantyl)-4-phenyl-1,2,4-triazol-3-ylsulfanyl]acetic acid], the zone of inhibition at 200 µg/disc in data set [1] was under 10 mm. In data set [2], the “inhibitory activity against C. albicans (in words)” value is “marginal activity”. Also, the zone of inhibition at 200 µg/disc in data set [2] (setting [12]) amounted to 12 mm. In addition, the MIC in data set [3] was found to be 8 µg/mL (≈ 21.7 µM). In addition, the “anti-inflammatory potency ratio relative to indomethacin” value in [5] is “about 15%”. The median lethal dose (LD50) at 24 h in [6] worked out at 554 mg/kg. Further, in data set [7], the “LD50 as percent of that of indomethacin” value worked out at 9.03%, the LD16 was 295 mg/kg and the LD84 was 1,338 mg/kg.
